High-throughput results deposited in PubChem by SRMLSC.
HUVEC prolif 384 – human endothelial cell proliferation inhibition | HUVEC proliferation, CellTiter-Glo luminescence, 72 h; hits give low values | viability, % at 10 µM (by protocol) | hit rate 1.1% among 86,000 | AID 648;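 active = viability at or below 30%; inactive = viability above 30%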;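 note: 100% = median luminescence of DMSO-only cell control wells on each plate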
Lung fibro prol – blocks proliferation of human lung fibroblasts | LL 47 human lung fibroblast viability, ATP luminescence; hits give low values | viability, % at 10 µM | hit rate 1.1% among 85,000;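 active = viability at or below 50% in the single dose screen; inactive = viability above 50%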;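 note: compound exposure lasted 72 h before the ATP readout; 100% = median luminescence of untreated cell-only wells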
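Material: human LL 47 lung fibroblast cells; quantity: 1,150 cells/well; medium: IMEM plus 15% FBS; doses: 0.1% DMSO in all compound wells; timing: overnight attachment after seeding, then 72 h compound exposure at 37 °C; detection: CellTiter-Glo luminescence; measure: % viability of median cell-only signal; controls: cell-only wells, no compound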
HCT116 PTEN-null – growth suppressors of cells with PTEN tumor suppressor deletion; HCT116 PTEN-null viability, CellTiter-Glo, 60 h; hits give low values; viability, % at 10 µM; hit rate 1.2% among 140,000;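 active = viability at or below a set limit, 4 SD under the median of all tested compounds, cut at about 3.7% in these data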;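 note: PTEN knockout HCT116 line with beta catenin targeted HCT116 as companion control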
H69AR inhibit – blocks growth of human H69AR lung tumor cells; H69AR lung tumor viability, ATP luminescence, 72 h; hits give low values; viability, % at 10 µM; hit rate 6% among 85,000;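 active = viability at or below 40%; inactive = viability above 40%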;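 note: multidrug resistant small cell line overexpressing MRP-1 efflux transporter; 100% = mean luminescence of untreated control wells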
HCT116 bCat-KO – beta-catenin-lacking colon tumor cell growth suppression; HCT116 beta-catenin knockout viability, CellTiter-Glo, 60 h; hits give low values; viability, % at 10 µM; hit rate 1.5% among 140,000; AID 818;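 active = viability at or under a set limit, the compound median less 4 SD, cut at about 6% in these data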;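 note: 0% = Hyamine 1622 control at 20 µM and 100% = untreated cell control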
The depositor's hits bear a star; ! = repeats disagree. The sample as a whole holds a higher share of hits than the screen did.

How did COc1ccc(CCNC(=O)c2c(N)n(CCN3CCOCC3)c3nc4ccccc4nc23)cc1 do in these assays?
HUVEC prolif 384: 54.3; Lung fibro prol: 78.8; HCT116 PTEN-null: 0.3*; H69AR inhibit: 22.0*; HCT116 bCat-KO: 0.4*

Results for O=C(NC1(C(F)(F)F)Oc2ccccc2O1)N1CCC2(CC1)OCCO2 ?
HUVEC prolif 384: 81.1; Lung fibro prol: 101.1; HCT116 PTEN-null: 61.0; H69AR inhibit: 16.7*; HCT116 bCat-KO: 51.3

What do the screens show for `CCCCCc1nc2ccccc2c(=O)n1-c1ccccc1[N+](=O)[O-]`?
HCT116 PTEN-null: 72.0; HCT116 bCat-KO: 79.5

How did O=C(N/N=C1/CN2CCC1CC2)c1cc2ccccc2cc1O do in these assays?
HUVEC prolif 384: 107.5; Lung fibro prol: 75.0; HCT116 PTEN-null: 75.3; H69AR inhibit: 37.5*; HCT116 bCat-KO: 76.0

What do the screens show for `C=CCn1c(O)c(C=Nc2ccc(N(CC)CC)cc2)c(=O)[nH]c1=O`?
HUVEC prolif 384: 102.4; Lung fibro prol: 91.2; HCT116 PTEN-null: 91.7; H69AR inhibit: 85.3; HCT116 bCat-KO: 96.6

What do the screens show for `COc1ccc(-n2c(C)nc3cc(C(=O)N4CCC5(CC4)OCCO5)ccc32)cc1`?
HUVEC prolif 384: 79.8; Lung fibro prol: 91.6; HCT116 PTEN-null: 45.2; H69AR inhibit: 28.6*; HCT116 bCat-KO: 47.5

What do the screens show for `COc1cc(/C=N/NC(=O)Cn2c([N+](=O)[O-])cnc2C)ccc1OC(=O)N(C)C`?
HUVEC prolif 384: 94.4; Lung fibro prol: 96.3; HCT116 PTEN-null: 109.6; H69AR inhibit: 87.3; HCT116 bCat-KO: 98.5

How did CCOc1ccc(Br)c(C2(O)CC(C)N(C)CC2C)c1 (configuration not stated) do in these assays?
HCT116 PTEN-null: 70.0; HCT116 bCat-KO: 59.9

Results for CCCCn1c(N)c(C(=O)NCCN2CCOCC2)c2nc3ccccc3nc21 ?
HUVEC prolif 384: 65.1; Lung fibro prol: 93.2; HCT116 PTEN-null: 70.6; H69AR inhibit: 56.8; HCT116 bCat-KO: 74.0

Results for CC1SC2(CN3CCC2CC3)NC1=O (configuration not stated) ?
HUVEC prolif 384: 103.9; Lung fibro prol: 99.2; HCT116 PTEN-null: 106.7; HCT116 bCat-KO: 93.9

How did Cc1ccnc(-n2c(C)nc3ccccc3c2=O)c1 do in these assays?
HUVEC prolif 384: 102.4; Lung fibro prol: 101.4; HCT116 PTEN-null: 94.2; H69AR inhibit: 87.0; HCT116 bCat-KO: 88.3

What do the screens show for `COc1ccc(N=C(C)c2c(O)n(C)c(=O)n(C)c2=O)c(OC)c1`?
HUVEC prolif 384: 96.4; Lung fibro prol: 102.2; HCT116 PTEN-null: 94.8; H69AR inhibit: 92.0; HCT116 bCat-KO: 93.1

Results for CC(C)(C)OC(=O)c1c(N)n(Cc2ccco2)c2nc3ccccc3nc12 ?
HUVEC prolif 384: 70.2; Lung fibro prol: 88.0; HCT116 PTEN-null: 81.2; H69AR inhibit: 53.1; HCT116 bCat-KO: 75.6

How did O=C(Cn1cc(C(=O)c2ccccc2F)c2ccccc21)NCc1ccco1 do in these assays?
HUVEC prolif 384: 74.2; Lung fibro prol: 43.1*; HCT116 PTEN-null: 88.0; H69AR inhibit: 111.7; HCT116 bCat-KO: 99.4

Results for CN(C(=O)Oc1ccc([N+](=O)[O-])cc1)c1ccccc1 ?
HCT116 PTEN-null: 100.0; HCT116 bCat-KO: 104.1

How did O=C(NC1(C(F)(F)F)Oc2ccc(Cl)cc2O1)N1CCC2(CC1)OCCO2 (configuration not stated) do in these assays?
HUVEC prolif 384: 52.8; Lung fibro prol: 74.1; HCT116 PTEN-null: 65.6; H69AR inhibit: 31.6*; HCT116 bCat-KO: 66.1

What do the screens show for `O=C(CN1CCOCC1)NCC(=O)Nc1ccc(Br)cc1C(=O)c1ccccc1`?
HUVEC prolif 384: 99.2; Lung fibro prol: 105.5; HCT116 PTEN-null: 95.1; H69AR inhibit: 103.8; HCT116 bCat-KO: 81.7

How did Cc1cc(C)nc(/N=C(\N)c2c(O)[nH]c(=O)[nH]c2=O)n1 do in these assays?
HCT116 PTEN-null: 95.3; HCT116 bCat-KO: 91.7

How did CCc1cc2c(s1)NC(=O)CN=C2c1cccs1 do in these assays?
HUVEC prolif 384: 79.2; Lung fibro prol: 91.3; HCT116 PTEN-null: 86.5; H69AR inhibit: 23.1*; HCT116 bCat-KO: 88.2

Results for Cc1cccc(N2CCc3c2nc2ccccc2c3N)c1 ?
HUVEC prolif 384: 88.3; Lung fibro prol: 95.2; HCT116 PTEN-null: 11.0; H69AR inhibit: 34.5*!; HCT116 bCat-KO: 10.8

How did Cc1c2ccncc2c(C)c2c1[nH]c1ccccc12 do in these assays?
HCT116 PTEN-null: 0.9*; HCT116 bCat-KO: 1.3*

Results for Nc1c(C(=O)NCCc2ccccc2)c2nc3ccccc3nc2n1CCN1CCOCC1 ?
HUVEC prolif 384: 55.1; Lung fibro prol: 91.7; HCT116 PTEN-null: 1.9*; H69AR inhibit: 1.6*; HCT116 bCat-KO: 1.7*

Results for COC(=O)C[C@]1(C(=O)OC)CN(C#N)N(c2ccc(Cl)cc2)C12c1ccccc1-c1ccccc12 ?
HUVEC prolif 384: 2.4*; Lung fibro prol: 5.2*; HCT116 PTEN-null: 1.2*; H69AR inhibit: 0.6*; HCT116 bCat-KO: 0.4*

Results for Cc1ccc2c(c1)CC1(CN2C)C(=O)NC(=O)N(c2ccc(C)c(C)c2)C1=O (configuration not stated) ?
HUVEC prolif 384: 94.8; Lung fibro prol: 94.2; HCT116 PTEN-null: 85.1; H69AR inhibit: 93.0; HCT116 bCat-KO: 94.2

What do the screens show for `Cc1ccccc1C(O)(Cc1ccccc1)C1CN2CCC1CC2` (configuration not stated)?
HUVEC prolif 384: 47.8; Lung fibro prol: 70.9; HCT116 PTEN-null: 0.3*; H69AR inhibit: 41.8; HCT116 bCat-KO: 1.1*

Results for O=c1[nH]c(=O)n(CCC2=CCCCC2)c(O)c1C=NC1CCN(Cc2ccccc2)CC1 ?
HUVEC prolif 384: 96.2; Lung fibro prol: 95.5; HCT116 PTEN-null: 29.0; H69AR inhibit: 32.4*; HCT116 bCat-KO: 38.5

How did CC/C(=C\C=C\[C@@H]1C=C[C@@H]2CCC[C@H]2[C@@H]1C(=O)c1ccc[nH]1)[C@@H]1O[C@@H]([C@@H](C)C(=O)O)CC[C@@H]1C do in these assays?
HUVEC prolif 384: 12.4*; Lung fibro prol: 38.0*; HCT116 PTEN-null: 27.1; H69AR inhibit: 15.0*; HCT116 bCat-KO: 18.8

Results for CCN(CC)c1ccc(N=Cc2c(O)n(CCC3=CCCCC3)c(=O)[nH]c2=O)cc1 ?
HUVEC prolif 384: 70.7; Lung fibro prol: 88.5; HCT116 PTEN-null: 47.1; H69AR inhibit: 16.6*; HCT116 bCat-KO: 58.5

What do the screens show for `CN(C)c1ccc(N=Cc2c(O)n(CCC3=CCCCC3)c(=O)[nH]c2=O)cc1`?
HUVEC prolif 384: 64.5; Lung fibro prol: 99.4; HCT116 PTEN-null: 90.6; H69AR inhibit: 10.1*; HCT116 bCat-KO: 89.1

What do the screens show for `CCCCCc1nc2c(c(=O)c3ccccc3n2C)c(=O)n1C1CCCCCC1`?
HCT116 PTEN-null: 1.6*; HCT116 bCat-KO: 1.5*

Results for COc1ccc(C)cc1NC(=O)c1c(C)nn(Cc2ccccc2)c1Cl ?
HCT116 PTEN-null: 98.2; HCT116 bCat-KO: 98.0

What do the screens show for `COC(=O)[C@@H]1[C@@H](C(=O)OC)C2(c3ccccc3-c3ccccc32)N(c2ccc(Cl)cc2)N1C#N`?
HUVEC prolif 384: 2.7*; Lung fibro prol: 3.3*; HCT116 PTEN-null: 1.2*; H69AR inhibit: 0.7*; HCT116 bCat-KO: 0.8*
